In publication PMC5388449 (Journal of electroanalytical chemistry (Lausanne, …, 2016):
Like-named read-outs stand apart in the source and are kept apart here.

How the values were obtained:
Concanavalin A (Con A) = Concanavalin A (Con A) (Canavalia ensiformis, UniProt P02866); test: biochemical; assay type: binding, Canavalia ensiformis (Jack Bean); conditions: for ΔRct (Rct after Con A immobilization – Rct before): single-component SAM on gold wire
peanut agglutinin (PNA) = target: T1, peanut agglutinin (PNA) (Arachis hypogaea, UniProt P02872); test: EIS negative control: PNA exposed to SAMs of thiolated mannosides on gold wire; assay type: binding; conditions: single-component SAM of Man-C8-SH on gold wire, 0.5 μM PNA
T1 sequence (P02872 24-273): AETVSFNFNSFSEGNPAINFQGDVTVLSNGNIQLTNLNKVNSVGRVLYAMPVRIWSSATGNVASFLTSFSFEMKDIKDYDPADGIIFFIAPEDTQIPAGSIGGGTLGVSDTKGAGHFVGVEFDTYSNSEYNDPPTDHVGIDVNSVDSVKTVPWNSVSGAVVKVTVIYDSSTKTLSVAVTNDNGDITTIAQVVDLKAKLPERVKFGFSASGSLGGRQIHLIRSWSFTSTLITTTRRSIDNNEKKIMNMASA
Outline: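 Gold wires cleaned in nitric acid, then 0.5 M NaBH4 for 17 h. SAMs formed from thiolated mannoside, alone or with TEG-SH (1.0 mM total in methanol), 17 h at room temperature. Lectin in 10 mM Tris pH 7.4 with 0.1 M NaCl, 1 mM CaCl2, 1 mM MnCl2; 1 h at room temperature, then rinsed. EIS run at 5.0 mm exposed wire in 5 mM 1:1 ferri/ferrocyanide in 10 mM Tris pH 7.4, 100 kHz–1 Hz, 0.22 V vs Ag/AgCl. Rct obtained by Randles-circuit fit of Nyquist plots.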

Con A [1] = conditions: SPR, cited from earlier work
Con A [2] = conditions: QCM, cited from earlier work
Con A [3] = conditions: ITC, in solution; cited from earlier work
Con A [4] = conditions: ITC, depending on ligand density on nanoparticles surface; cited from earlier work

Molecule | Kd (Concanavalin A (Con A)) [nM] | Hill coefficient (Concanavalin A (Con A)) | LOD (Concanavalin A (Con A)) [nM] | other results
OC[C@H]1O[C@H](OCCCCCCCCS)[C@@H](O)[C@@H](O)[C@@H]1O [A, 8-mercaptooctyl α-D-mannopyranoside] | 70 ± 19 | – | – | ΔRct (Concanavalin A (Con A); mixed SAM 1:4 Man-C8-SH/TEG-SH on gold wire, 0.5 μM Con A, 1 h): 495 ± 15 Ω; ΔRct (Rct after Con A immobilization – Rct before) (Concanavalin A (Con A); 0.5 μM Con A, 1 h): 299 ± 51 Ω; increase in Rct value (peanut agglutinin (PNA)): negligible increase
OC[C@H]1O[C@H](O[C@@H]2[C@H](O)[C@@H](OCCCCCCCCS)O[C@H](CO)[C@H]2O)[C@@H](O)[C@@H](O)[C@@H]1O [B, 8-Mercaptooctyl 3-O-(α-D-mannopyranosyl)-α-D-mannopyranoside] | 75 ± 20 | – | – | –
OC[C@H]1O[C@H](OC[C@H]2O[C@H](OCCCCCCCCS)[C@@H](O)[C@@H](O)[C@@H]2O)[C@@H](O)[C@@H](O)[C@@H]1O [C, 8-Mercaptooctyl 6-O-(α-D-mannopyranosyl)-α-D-mannopyranoside] | 14 ± 4 | 0.73 ± 0.17 | 6 | –
OC[C@H]1O[C@H](OC[C@H]2O[C@H](OCCCCCCCCS)[C@@H](O)[C@@H](O[C@H]3O[C@H](CO)[C@@H](O)[C@H](O)[C@@H]3O)[C@@H]2O)[C@@H](O)[C@@H](O)[C@@H]1O [D, 8-Mercaptooctyl 3,6-di-O-(α-D-mannopyranosyl)-α-D-mannopyranoside] | 30 ± 5 | 0.55 ± 0.05 | 13 | –
OC[C@H]1O[C@H](OC[C@H]2O[C@H](OCCCCCCCCS)[C@@H](O)[C@@H](O)[C@@H]2O[C@H]2O[C@H](CO)[C@@H](O)[C@H](O)[C@@H]2O)[C@@H](O)[C@@H](O)[C@@H]1O [E, 8-Mercaptooctyl 4,6-di-O-(α-D-mannopyranosyl)-α-D-mannopyranoside] | 81 ± 31 | 0.50 ± 0.06 | 11 | –
OCCOCCOCCS [TEG-SH, 8-mercapto-3,6-dioxaoctanol, reference compound] | – | – | – | ΔRct (Rct after Con A immobilization – Rct before) (Concanavalin A (Con A); 0.5 μM Con A, 1 h): 63 ± 13 Ω
OC[C@H]1OC(O)[C@@H](O)[C@@H](O)[C@@H]1O (stereo partly shown) [mannose] | – | – | – | Kd (Con A [1]; mannose functionalized on a gold surface, multivalent interactions): 78 nM; Kd (Con A [1]; mannose–Con A interaction): 135 to 400 nM; Kd (Con A [2]; 1:2 binding of Con A to mannose): 71 nM; Kd (Con A [2]; mannose–Con A interaction): 250 to 400 nM
CO[C@H]1O[C@H](CO)[C@@H](O)[C@H](O)[C@@H]1O [methyl α-D-mannopyranoside] | – | – | – | Ka (Con A [3]): 0.82 × 10^4; Kd (Con A [3]): 122000 nM
dimannose | – | – | – | Kd (Con A [4]): 35 to 175 nM
